Data on four compounds can be found in ChEMBL document CHEMBL1122075, “Absolute stereochemistry and dopaminergic activity of enantiomers of 2,3,4,5-tetrahydro-7,8-dihydroxy-1-phenyl-1H-3-benzazepine” (J Med Chem, 1982).

One assay concerns the target Adenylate cyclase. Description: Tested for ability to stimulate dopamine sensitive adenylate cyclase in rat caudate homogenate. The procedure, abridged: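 Rat striatal homogenates; dopamine-sensitive adenylate cyclase stimulation read as cyclic AMP production. EC50 is the molar concentration giving half-maximal stimulation of cAMP production over the concentration range tested.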

The species named for assay [1] is Canis familiaris. The assay can be described thus: Compound was tested for its renal vasodilator activity in dogs. Format: functional. Conditions: Canis lupus familiaris. The procedure, abridged:
(§1)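 Dogs anesthetized and surgically prepared for electromagnetic renal blood flow measurement, with carotid arterial pressure recorded. Drug infused into an antecubital vein at progressively increasing (generally threefold) concentrations to give cumulative dose-response data. RVR = mean arterial pressure / mean renal blood flow. ED15 is the average maximum cumulative dose lowering RVR by 15%.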

For assay [2], the species on record is Canis familiaris. Description: Renal vascular resistance (RVR) in dog was determined. Format: functional, Canis lupus familiaris. Summed up: as §1
The species named for assay [3] is Rattus norvegicus. Description: Ability to induce contralateral rotations in rats having lesions in the substantia nigra. Format: functional. The procedure, abridged:
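Rotation counts in rats carrying unilateral left substantia nigra lesions. RD500 is the dose calculated to give 500 body rotations over a 2-h test period.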

For assay [4], the species on record is Rattus norvegicus. The assay can be described thus: Compound was tested for maximum response, the percent of cyclic AMP induced by 5 x 10 E-5 M dopamine.
For assay [5], the species on record is Canis familiaris. Description: Renal vascular resistance (RVR) in dog was determined; Not statistically significant. It counts as functional, Canis lupus familiaris. The procedure, abridged:
as §1

The species entered for assay [6] is Canis familiaris. The assay can be described thus: Percent av maximum in dog was determined; Expressed as av max (%). Format: functional, Canis lupus familiaris.
The species named for assay [7] is Rattus norvegicus. The assay can be described thus: Compound was tested for maximum response, the percent of cyclic AMP induced by 1 x 10 E-4 M dopamine. Format: functional.

In the case of `Cl.Oc1cc2c(cc1O)[C@@H](c1ccccc1)CNCC2`, the EC50 on Adenylate cyclase is 32 nM. Moreover, the ED15 in the assay listed under Canis familiaris [1] is 0.025 mg/kg. In the assay filed under Canis familiaris [2], the RVR was 18. In the assay listed under Rattus norvegicus [3], this compound displayed an RD500 of 0.5 mg/kg. The same compound yielded a Max response in the assay listed under Rattus norvegicus [4] of 66%.

As for `Cl.Oc1cc2c(cc1O)C(c1ccccc1)CNCC2` (racemic), on Adenylate cyclase, the EC50 was 71 nM. In addition, the ED15 in the assay listed under Canis familiaris [1] amounted to 0.031 mg/kg. This compound gave an RVR in the assay listed under Canis familiaris [2] of 19. In addition, the RD500 in the assay listed under Rattus norvegicus [3] was found to be 0.7 mg/kg. In the assay filed under Rattus norvegicus [4], this compound gave a Max response of 68%.

`Cl.Oc1cc2c(cc1O)[C@H](c1ccccc1)CNCC2` gave an ED15 in the assay listed under Canis familiaris [1] of over 0.55 mg/kg. Also, the RVR in the assay listed under Canis familiaris [5] stood at 9. This compound also returned an Activity in the assay filed under Canis familiaris [6] of 9%. The same compound registered a Max response in the assay filed under Rattus norvegicus [7] of 27%. The same compound yielded an RD500 in the assay listed under Rattus norvegicus [3] of over 2 mg/kg.

`NCCc1ccc(O)c(O)c1` [DOPAMINE] registered an EC50 at Adenylate cyclase of 3500 nM. Besides, the ED15 in the assay filed under Canis familiaris [1] was 0.0027 mg/kg.
